Measured values as given in ChEMBL document CHEMBL1124459, “Activity of aromatic substituted phenylpiperazines lacking affinity for dopamine binding sites in a preclinical test of antipsychotic efficacy” (J Med Chem, 1989).

Experiments:
[1] = target: T1, Serotonin 2 (5-HT2) receptor (Rattus norvegicus, UniProt P30994+P08909+P14842); test: Binding affinity at rat 5-hydroxytryptamine 2 receptor by [3H]ketanserin displacement.; type: protein assay
[2] = target: T2, 5-hydroxytryptamine receptor 1A (Rattus norvegicus, UniProt P19327)
T2 sequence (P19327 whole entry): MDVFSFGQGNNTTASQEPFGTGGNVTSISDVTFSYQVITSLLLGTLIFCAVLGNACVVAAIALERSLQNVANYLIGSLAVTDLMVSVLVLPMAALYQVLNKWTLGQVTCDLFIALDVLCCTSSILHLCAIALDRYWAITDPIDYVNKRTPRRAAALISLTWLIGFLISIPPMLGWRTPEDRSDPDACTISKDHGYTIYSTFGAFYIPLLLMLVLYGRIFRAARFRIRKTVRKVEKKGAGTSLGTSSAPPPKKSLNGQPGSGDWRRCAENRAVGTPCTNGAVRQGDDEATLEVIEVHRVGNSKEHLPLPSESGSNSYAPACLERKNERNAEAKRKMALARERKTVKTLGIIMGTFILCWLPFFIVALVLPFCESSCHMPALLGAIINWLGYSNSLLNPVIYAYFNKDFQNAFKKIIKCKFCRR

[3] = target: T3, Adrenergic receptor alpha-1 (Rattus norvegicus, UniProt P15823+P23944+P43140); test: Binding affinity against rat Alpha-1 adrenergic receptor.; type: protein assay
T3 sequence (P15823 whole entry): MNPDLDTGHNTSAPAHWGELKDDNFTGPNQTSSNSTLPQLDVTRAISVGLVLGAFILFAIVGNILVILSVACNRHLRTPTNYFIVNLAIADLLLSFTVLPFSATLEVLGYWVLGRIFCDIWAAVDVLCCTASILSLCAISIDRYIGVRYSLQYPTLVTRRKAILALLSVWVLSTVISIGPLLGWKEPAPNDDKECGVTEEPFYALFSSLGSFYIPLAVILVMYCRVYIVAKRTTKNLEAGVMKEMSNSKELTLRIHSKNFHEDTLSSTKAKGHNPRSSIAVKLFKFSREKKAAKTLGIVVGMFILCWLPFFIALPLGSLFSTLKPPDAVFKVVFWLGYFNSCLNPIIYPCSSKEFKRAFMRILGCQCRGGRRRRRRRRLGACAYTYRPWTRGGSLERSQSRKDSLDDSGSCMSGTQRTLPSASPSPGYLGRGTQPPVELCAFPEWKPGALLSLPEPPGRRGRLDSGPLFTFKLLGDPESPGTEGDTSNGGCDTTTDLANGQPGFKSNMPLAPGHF
T3 sequence (P23944 whole entry): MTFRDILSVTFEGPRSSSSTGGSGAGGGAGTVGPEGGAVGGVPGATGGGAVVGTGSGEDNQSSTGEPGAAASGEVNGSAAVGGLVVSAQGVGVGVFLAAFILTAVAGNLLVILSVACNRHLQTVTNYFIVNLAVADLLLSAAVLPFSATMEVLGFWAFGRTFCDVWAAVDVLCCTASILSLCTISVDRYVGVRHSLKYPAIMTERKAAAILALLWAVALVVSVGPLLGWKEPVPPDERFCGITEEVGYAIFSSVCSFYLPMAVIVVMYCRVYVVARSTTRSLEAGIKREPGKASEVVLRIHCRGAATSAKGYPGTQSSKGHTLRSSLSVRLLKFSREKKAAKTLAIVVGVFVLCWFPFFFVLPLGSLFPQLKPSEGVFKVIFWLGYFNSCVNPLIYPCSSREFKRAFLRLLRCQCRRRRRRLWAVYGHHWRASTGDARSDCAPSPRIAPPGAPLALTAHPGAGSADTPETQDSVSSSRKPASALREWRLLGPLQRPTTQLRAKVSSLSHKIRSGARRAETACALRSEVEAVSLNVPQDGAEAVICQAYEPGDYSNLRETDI
T3 sequence (P43140 whole entry): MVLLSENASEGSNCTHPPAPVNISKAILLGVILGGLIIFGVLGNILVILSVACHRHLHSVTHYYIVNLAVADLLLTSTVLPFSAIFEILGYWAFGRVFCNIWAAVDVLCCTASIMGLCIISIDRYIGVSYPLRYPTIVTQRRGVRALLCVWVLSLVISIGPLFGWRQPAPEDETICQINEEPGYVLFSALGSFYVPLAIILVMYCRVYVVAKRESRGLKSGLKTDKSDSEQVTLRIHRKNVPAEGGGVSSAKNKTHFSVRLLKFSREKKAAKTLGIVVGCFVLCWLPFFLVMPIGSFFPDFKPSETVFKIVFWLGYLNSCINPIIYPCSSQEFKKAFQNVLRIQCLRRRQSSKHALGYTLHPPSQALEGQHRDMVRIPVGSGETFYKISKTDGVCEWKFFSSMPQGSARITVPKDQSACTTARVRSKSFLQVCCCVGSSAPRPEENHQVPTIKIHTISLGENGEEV

D(1A) dopamine receptor [4] = target: T4, D(1A) dopamine receptor (Rattus norvegicus, UniProt P18901); test: Binding affinity at rat Dopamine receptor D1 by [3H]SCH-23390 displacement.
Summary of the method: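 Rat striatal tissue suspended in 20 mM NaHepes without sucrose, at 250 volumes of the tissue weight. Labelled with [3H]SCH-23390 added as a 3 nM solution. Nonspecific binding set with unlabelled SCH-23390 added as a 30 μM solution. Incubated 20 min. Run in duplicate, with one to five concentration–response curves per compound.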

Rattus norvegicus [5] = organism: Rattus norvegicus; test: (§1) The percent loss of escape responding was determined for the estimated effective dose 50 values for CAR block; type: functional
[6] = target: T5, Serotonin 1 (5-HT1) receptor (Rattus norvegicus, UniProt P28564+P30940+P19327+P28565); test: Inhibition of [3H]5-HT radioligand binding against 5-hydroxytryptamine 1 receptor; type: protein assay
D(2) dopamine receptor [7] = target: T6, D(2) dopamine receptor (Rattus norvegicus, UniProt P61169); test: Binding affinity against rat Dopamine receptor D2.
Rattus norvegicus [8] = test: (§2) Effective dose in blocking conditioned avoidance responding (CAR) in the rat when administered intraperitoneally; type: functional; conditions: ip
Summary of the method: (§3)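 Rats trained on a discrete-trial single-lever conditioned avoidance task, dosed ip and tested at the time of peak effect. Each dose was given to 6–12 rats. CAR reduction and loss of escape responding were recorded.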

[9] = target: 5-hydroxytryptamine receptor 1B (Rattus norvegicus, UniProt P28564); test: Binding affinity at rat 5-hydroxytryptamine 1B receptor by [3H]5-HT displacement.
D(1A) dopamine receptor [10] = target: T4, D(1A) dopamine receptor; test: Activity in radioreceptor binding assay by using […] against Dopamine receptor D1
[11] = target: T5, Serotonin 1 (5-HT1) receptor; test: Binding affinity determined in radioreceptor binding assay by using [3H]5-HT radioligand against 5-hydroxytryptamine 1 receptor; type: protein assay
Rattus norvegicus [12] = organism: Rattus norvegicus; test: as §1; type: functional; summary of the method: as §3; remark: listed apart in the source
[13] = target: T1, Serotonin 2 (5-HT2) receptor; test: Binding affinity determined in radioreceptor binding assay by using [3H]ketanserin radioligand against 5-hydroxytryptamine 2 receptor; type: protein assay
Rattus norvegicus [14] = test: as §2; conditions: ip
D(2) dopamine receptor [15] = target: T6, D(2) dopamine receptor; test: Binding affinity determined in radioreceptor binding assay against dopamine receptor D2
D(1A) dopamine receptor [16] = target: T4, D(1A) dopamine receptor

Sequence of 5-hydroxytryptamine receptor 1B (P28564 whole entry): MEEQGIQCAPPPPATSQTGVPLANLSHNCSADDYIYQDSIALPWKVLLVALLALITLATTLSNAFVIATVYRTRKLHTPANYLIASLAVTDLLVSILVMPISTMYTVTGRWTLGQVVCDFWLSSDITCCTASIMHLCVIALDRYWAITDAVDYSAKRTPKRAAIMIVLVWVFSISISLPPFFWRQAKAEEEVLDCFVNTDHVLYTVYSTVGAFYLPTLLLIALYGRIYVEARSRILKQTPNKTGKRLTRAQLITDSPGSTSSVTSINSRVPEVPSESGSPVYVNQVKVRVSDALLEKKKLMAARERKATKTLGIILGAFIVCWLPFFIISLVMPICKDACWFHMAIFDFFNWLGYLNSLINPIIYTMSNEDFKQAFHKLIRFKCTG
T4 sequence (P18901 whole entry): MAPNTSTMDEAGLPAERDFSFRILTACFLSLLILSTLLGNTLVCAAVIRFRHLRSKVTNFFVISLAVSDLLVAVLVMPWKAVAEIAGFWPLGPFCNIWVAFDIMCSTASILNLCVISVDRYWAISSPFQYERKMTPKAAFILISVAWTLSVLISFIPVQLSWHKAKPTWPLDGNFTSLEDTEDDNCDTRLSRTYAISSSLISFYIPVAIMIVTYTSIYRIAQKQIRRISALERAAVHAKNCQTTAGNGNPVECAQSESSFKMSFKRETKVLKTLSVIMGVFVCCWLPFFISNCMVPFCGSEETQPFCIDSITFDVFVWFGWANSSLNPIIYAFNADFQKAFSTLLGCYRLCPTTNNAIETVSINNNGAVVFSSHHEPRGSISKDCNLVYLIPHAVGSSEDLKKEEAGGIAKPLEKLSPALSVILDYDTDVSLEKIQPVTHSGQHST
T6 sequence (P61169 whole entry): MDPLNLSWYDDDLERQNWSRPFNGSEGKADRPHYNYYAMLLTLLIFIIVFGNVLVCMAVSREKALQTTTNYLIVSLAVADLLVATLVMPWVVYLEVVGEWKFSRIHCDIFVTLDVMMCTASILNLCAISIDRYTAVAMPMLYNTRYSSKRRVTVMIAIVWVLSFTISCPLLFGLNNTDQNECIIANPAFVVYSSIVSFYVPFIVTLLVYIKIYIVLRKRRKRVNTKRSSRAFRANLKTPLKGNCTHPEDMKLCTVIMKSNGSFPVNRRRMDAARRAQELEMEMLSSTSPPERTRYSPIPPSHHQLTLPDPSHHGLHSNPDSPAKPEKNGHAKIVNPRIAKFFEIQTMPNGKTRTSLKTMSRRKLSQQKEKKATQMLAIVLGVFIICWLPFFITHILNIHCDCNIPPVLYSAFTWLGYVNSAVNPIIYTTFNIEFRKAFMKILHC

Row | Structure (SMILES) | Ki [1] [nM] | Ki [2] [nM] | Ki [3] [nM] | Ki (D(1A) dopamine receptor [4]) [nM] | Loss (Rattus norvegicus [5]) [%] | Ki [6] [nM] | Ki (D(2) dopamine receptor [7]) [nM] | ED50 (Rattus norvegicus [8]) [mg/kg] | Ki [9] [nM] | further results
1 | O=[N+]([O-])c1cccc(N2CCNCC2)c1 | 419 | ~322 | > 1000 | > 1000 | 4.3 | 250 | > 1000 | 5.6 | 33.6 | 
2 | Fc1cccc(N2CCNCC2)c1 | > 1000 | 114 | 670 | > 1000 |  | 86.5 | > 1000 | 3.2 | 30.8 | 
3 | CCOc1ccccc1N1CCNCC1 | 774 | 9.1 | 70 | > 1000 | ~1 | 42.6 | 144 | 3.4 | 13.8 | 
4 | N#Cc1ccccc1N1CCNCC1 | > 1000 | 25.5 | 214 | > 1000 | 4.3 | 26.1 | > 1000 | 5.7 | 21.8 | 
5 | CC(C)c1ccccc1N1CCNCC1 | 190 | 12.5 | 168 |  |  |  | 111 | 5.9 | 3.98 | Ki (D(1A) dopamine receptor [10]): > 1000 nM; Ki [11]: 23.4 nM; Loss (Rattus norvegicus [12]): 0.1%
6 | Fc1ccccc1N1CCNCC1 | > 1000 | 43 | 373 | > 1000 | 1.6 | 57.9 | > 1000 | 5.1 | 28.9 | 
7 | CCCCOc1ccccc1N1CCNCC1 | 277 | 11.1 | 139 | > 1000 | 0.2 | 19.3 | 244 | 11.2 | 4 | 
8 | CCc1ccccc1N1CCNCC1 | 124 | 22.7 | 96 | > 1000 |  |  | 449 | 6.8 | 8.2 | Ki [11]: 17.1 nM; Loss (Rattus norvegicus [12]): 2.5%
9 | COc1ccccc1N1CCNCC1 | > 1000 | 9.5 | 510 | > 1000 | 1.8 | 29 |  | 5.6 | 17.3 | 
10 | CC(C)Oc1ccccc1N1CCNCC1 | 235 | 7.6 | 84 | > 1000 | 0.4 | 19 | 64 | 4.8 | 6.9 | 
11 | Cc1ccccc1N1CCNCC1 |  | 27.4 | 108 | > 1000 |  |  | > 1000 | > 20 | 44.6 | Ki [11]: 62.4 nM; Ki [13]: 558 nM
12 | Clc1ccccc1N1CCNCC1 | > 1000 | 19.5 |  |  | 3.1 |  |  |  | 11.7 | ED50 (Rattus norvegicus [14]): 10.2 mg/kg; Ki (D(2) dopamine receptor [15]): > 1000 nM; Ki (D(1A) dopamine receptor [16]): > 1000 nM
13 | CCCc1ccccc1N1CCNCC1 | 232 | 19.4 | 117 | > 1000 |  |  | 379 | > 15 | 15.9 | Ki [11]: 34.9 nM
14 | CCCCc1ccccc1N1CCNCC1 | 204 | 19.1 | 31.8 | > 1000 |  |  | 841 | > 15 | 8.4 | Ki [11]: 64.8 nM
15 | CCCN(CCC)C1CCc2cccc(O)c2C1 (stereo unspecified) [8-OH-DPAT] |  |  |  |  |  |  |  | 0.5 |  | 
16 | CN1[C@@H]2CC[C@H]1C[C@@H](OC(=O)C(CO)c1ccccc1)C2 (stereo partly specified) [ATROPINE] |  |  |  |  |  |  |  | 3 |  | 
17 | Clc1cccc(N2CCNCC2)c1 [CHLOROPHENYLPIPERAZINE] | 40 | 23 | 236 | > 1000 | 1.5 | 25 | > 1000 | 2.4 | 4.4 | 
18 | CN(C)CCCN1c2ccccc2Sc2ccc(Cl)cc21 [CHLORPROMAZINE] |  |  |  |  | 0.2 |  |  | 1.8 |  | 
19 | CN1CCN(C2=Nc3cc(Cl)ccc3Nc3ccccc32)CC1 [CLOZAPINE] |  |  |  |  | 12.6 |  |  |  |  | 
20 | COC(=O)[C@H]1[C@@H](OC(=O)c2ccccc2)C[C@@H]2CC[C@H]1N2C [COCAINE] |  |  |  |  |  |  |  | 10 |  | 
21 | CNCCCN1c2ccccc2CCc2ccccc21 [DESIPRAMINE] |  |  |  |  |  |  |  | 20 |  | 
22 | CN1C(=O)CN=C(c2ccccc2)c2cc(Cl)ccc21 [DIAZEPAM] |  |  |  |  |  |  |  | 10 |  | 
23 | O=C(CCCN1CCC(O)(c2ccc(Cl)cc2)CC1)c1ccc(F)cc1 [HALOPERIDOL] |  |  |  |  | 1.7 |  |  |  |  | 
24 | CCN(CC)C(=O)[C@@H]1C=C2c3cccc4[nH]cc(c34)C[C@H]2N(C)C1 [LYSERGIDE] |  |  |  |  |  |  |  | 0.32 |  | 
25 | Clc1cncc(N2CCNCC2)n1 [MK-212] | > 1000 | 202 | 913 | > 1000 | 19 |  | > 1000 | 2.8 | 178 | Ki [11]: 844 nM
26 | c1ccc(C2(N3CCCCC3)CCCCC2)cc1 [PHENCYCLIDINE] |  |  |  |  |  |  |  | 1 |  | 
27 | c1ccc(N2CCNCC2)cc1 [PHENYLPIPERAZINE] | 668 | 149 | 794 | > 1000 | 6 | 149 | > 1000 | 2.7 | 63.3 | 
28 | CSc1ccc2c(c1)N(CCC1CCCCN1C)c1ccccc1S2 (stereo unspecified) [THIORIDAZINE] |  |  |  |  | 7.3 |  |  | 9.7 |  | 
29 | CN1CCN(CCCN2c3ccccc3Sc3ccc(C(F)(F)F)cc32)CC1 [TRIFLUOPERAZINE] |  |  |  |  | 1.2 |  |  | 0.52 |  | 
